# Measurements: paper PMC3793015 (Journal of agricultural and food chemistry, 2013)
# What was measured:
# [1] = Stability of α-MG during incubation in cell-free culture media; type: physicochemical; settings: for calculated rate of α-MG loss per hour: DMSO, 24 h incubation; for recovery of α-MG after 24 h incubation: Tween 40 micelles
# Method in brief: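 Compound was incubated cell-free for 24 h at 37 °C in RPMI, MEM, DMEM or McCoy's 5A, sampled at 0, 4, 8 and 24 h, extracted and analysed by RP-HPLC. Vehicles tested were: DMSO into medium without FBS or with 10% FBS (final DMSO <0.03%); Tween 40 micelles (final <0.02%) in DMEM or McCoy's; compound preincubated 48 h in 100% FBS, diluted 1:10 in RPMI 1640. Mean ± SD, n = 3 dishes.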
# THP-1 = experiment: Cytotoxicity of α-MG; type: cell-based, human; settings: read-out: IC50 (cytotoxicity); THP-1, 8 h, 10% FBS delivery
# Method in brief: (§1)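 Cytotoxicity was judged by phase-contrast morphology and MTT reduction to formazan after exposure to increasing compound concentrations. Exposure was 24 h for RAW 264.7, MDM, HepG2 and HT-29, 8 h for PMA-differentiated THP-1, and 4 h for differentiated Caco-2. Delivery was DMSO into 10% FBS medium for RAW 264.7, THP-1 and HepG2; FBS-complexed compound at 10% FBS in RPMI 1640 for MDM; Tween 40 micelles for Caco-2 and HT-29.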
# HepG2 = experiment: Cytotoxicity of α-MG; type: cell-based, human; settings: read-out: IC50 (cytotoxicity); HepG2, 24 h, 10% FBS delivery
# Method in brief: as §1
# Caco-2 = experiment: Cytotoxicity of α-MG; type: cell-based, human; settings: read-out: IC50 (cytotoxicity); Caco-2, 4 h, Tween 40 delivery
# Method in brief: as §1
# [2] = tested on: IL-8 secretion by colonic HT-29 cells; experiment: IL-8 secretion; type: cell-based, human
# Method in brief: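 HT-29 monolayers, 2 days post-confluence, were pretreated with compound delivered in Tween 40 micelles. Activation used LPS from E. coli O111:B4. IL-8 secreted into the medium was quantified by ELISA, in both activated and nonactivated cultures.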
# THP-1 cells = experiment: Cellular uptake and metabolism of α-MG; type: in vitro ADME, human
# Method in brief: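 THP-1 monocytes were differentiated with 100 nM PMA for 48 h, then exposed 24 h to 5.2 μM compound (DMSO stock into 10% FBS medium). Activated cultures were pre-exposed to 5 ng/mL LPS for 4 h and washed with PBS. Spent medium and cells were collected separately, extracted and analysed by RP-HPLC for free and glucuronidated/sulfated xanthones. Amounts are % of initial compound; mean ± SD, n ≥ 5.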
# Caco-2 cells = experiment: Cellular uptake, metabolism and transport of α-MG on Transwell inserts; type: in vitro ADME, human
# Method in brief: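 Caco-2 cells were differentiated 21–25 days post-confluence on Transwell inserts. Compound (12 μM) in Tween 40 micelles was added apically for 24 h. Activated cultures had 5 ng/mL IL-1β for 4 h, then a PBS wash. Apical medium, basolateral medium and cell monolayer were collected separately and analysed by RP-HPLC for free and conjugated xanthones. Amounts are % of initial compound; mean ± SD, n ≥ 5.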
# [3] = 24 h after addition of α-MG, control cultures, nd: not detected
# [4] = Caco-2 Transwell, 12 μM apical, 24 h
smiles,measurement,setting,value
"COc1c(O)cc2oc3cc(O)c(CC=C(C)C)c(O)c3c(=O)c2c1CC=C(C)C [α-MG, α-mangostin]",calculated rate of α-MG loss per hour,"[1]; DMEM lacking FBS, cell free",3.2%
same,recovery of α-MG after 24 h incubation,"[1]; DMEM without FBS, cell free",110 ± 3
same,stability of α-MG during 24 h incubation,"[1]; DMSO stock added to media (RPMI 1640, MEM, DMEM) with 10% (v/v) FBS, cell free",101 ± 6%
same,calculated rate of α-MG loss per hour,"[1]; MEM lacking FBS, cell free",4.0%
same,calculated rate of α-MG loss per hour,"[1]; McCoy's 5A lacking FBS, cell free",2.3%
same,recovery of α-MG after 24 h incubation,"[1]; McCoy's medium without FBS, cell free",108 ± 4
same,calculated rate of α-MG loss per hour,"[1]; RPMI lacking FBS, cell free",2.7%
same,stability of α-MG after 24 h,"[1]; added to 100% FBS diluted 1:10 (v:v) into RPMI 1640, cell free",95 ± 8%
same,IC50,THP-1,23 µM
same,IC50,HepG2,25 µM
same,IC50,Caco-2,> 80 µM
same,inhibition of IL-8 chemokine secretion,"[2]; activated HT-29, 10 μM pretreatment 1 h, LPS 100 ng/mL 16 h",30–40%
same,effect on basal secretion of IL-8,[2]; nonactivated HT-29 cultures,more than doubled
same,"xanthone in media, THP-1","THP-1 cells; 0 h, amount of α-MG at start",33710 ± 161 pmol/dish
same,"intracellular profile table, α-MG at 0 h, THP-1","THP-1 cells; 0 h, control cultures",33710 ± 161 pmol/dish
same,"intracellular xanthone, THP-1",THP-1 cells; [3],11439 ± 995 pmol/dish
same,"intracellular ratio of free to conjugated xanthones, activated vs control","THP-1 cells; THP-1, 5 ng/mL LPS 4 h before α-MG, 24 h, p < 0.05",increased
same,"free xanthones in cells, of initial α-MG","THP-1 cells; THP-1, 5.2 μM, 24 h, control",20 ± 4%
same,"free xanthones in spent medium, of initial α-MG","THP-1 cells; THP-1, 5.2 μM, 24 h, control",40 ± 1%
same,"phase II conjugates in cells, of initial α-MG","THP-1 cells; THP-1, 5.2 μM, 24 h, control",14 ± 3%
same,"recovery of xanthones, of α-MG added","THP-1 cells; THP-1, 24 h incubation",75 ± 6%
same,"xanthone in media, Caco-2","Caco-2 cells; 0 h, amount of α-MG at start",20741 ± 261 pmol/dish
same,"intracellular profile table, α-MG at 0 h, Caco-2","Caco-2 cells; 0 h, control cultures",20741 ± 261 pmol/dish
same,"intracellular xanthone, Caco-2",Caco-2 cells; [3],3000 ± 551 pmol/dish
same,"ratio of free to conjugated xanthones in apical medium, activated vs control","Caco-2 cells; Caco-2, 5 ng/mL IL-1β, 24 h, p < 0.05",increased
same,"recovery of xanthones, of α-MG added","Caco-2 cells; Caco-2, 24 h",approximately 65%
same,amount of xanthones and ratio of conjugated to free xanthones transported into basolateral compartment,"Caco-2 cells; Caco-2, treatment with IL-1β vs control, p < 0.05",increased
same,conjugated xanthones in basolateral medium,Caco-2 cells; [4],1.7 ± 0.3%
same,conjugated xanthones in cells,Caco-2 cells; [4],10 ± 3%
same,conjugates in apical medium,Caco-2 cells; [4],11 ± 2%
same,free xanthones in apical medium,Caco-2 cells; [4],35 ± 1%
same,free xanthones in basolateral medium,Caco-2 cells; [4],0.8 ± 0.1%
same,free xanthones in cells,Caco-2 cells; [4],6 ± 0.6%
same,"xanthones in apical medium (total), of initial α-mangostin",Caco-2 cells; [4],47 ± 3%
same,"xanthones in basolateral medium (total), of initial α-mangostin",Caco-2 cells; [4],3 ± 0.3%
same,"xanthones in cells (total), of initial α-mangostin",Caco-2 cells; [4],16 ± 3%
same,"intracellular ratio of free to conjugated xanthones, activated vs control","Caco-2 cells; Caco-2 cells, 5 ng/mL IL-1β 4 h before α-MG, 24 h, p < 0.05",increased
